# An excerpt weighted towards active compounds, which were near 3.7% of everything screened.
# KCNQ1 act = human KCNQ1 channel potentiation or activation. AID 2648. CHO-K1 KCNQ1, thallium flux FluxOR fluorescence; active compounds read high. B-score at 10 µM. hit rate 0.35% among 310,000. P51787;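 active = fluorescence ratio B-score, a plate-corrected score, at least three library SD, with initial intensity B-score within 5 SD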
# Target sequence (P51787 whole entry, looked up): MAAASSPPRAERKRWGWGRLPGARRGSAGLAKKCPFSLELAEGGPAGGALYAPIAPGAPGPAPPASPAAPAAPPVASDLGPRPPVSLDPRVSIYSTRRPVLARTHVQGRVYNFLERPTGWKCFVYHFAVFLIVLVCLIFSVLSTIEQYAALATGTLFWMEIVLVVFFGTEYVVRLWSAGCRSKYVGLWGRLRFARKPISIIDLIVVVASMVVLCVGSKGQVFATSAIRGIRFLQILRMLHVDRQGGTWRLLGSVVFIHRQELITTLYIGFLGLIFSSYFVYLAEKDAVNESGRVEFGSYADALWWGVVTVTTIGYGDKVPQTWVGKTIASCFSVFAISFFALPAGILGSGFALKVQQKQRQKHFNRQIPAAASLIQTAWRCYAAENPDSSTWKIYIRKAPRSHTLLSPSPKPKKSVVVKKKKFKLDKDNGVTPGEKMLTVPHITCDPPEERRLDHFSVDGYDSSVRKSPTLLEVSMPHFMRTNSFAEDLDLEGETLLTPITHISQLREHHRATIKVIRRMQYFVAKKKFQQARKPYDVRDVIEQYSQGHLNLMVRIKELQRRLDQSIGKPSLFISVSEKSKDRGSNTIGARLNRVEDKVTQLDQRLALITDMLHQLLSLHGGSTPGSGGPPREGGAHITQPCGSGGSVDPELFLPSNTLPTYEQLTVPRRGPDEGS
#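 Doses: Single concentration per compound, DMSO matched to controls | Test system: KCNQ1-transfected CHO-K1 cells | Timing: 90 min dye loading and 20 min compound exposure, both at room temperature | Measured by: Kinetic FluxOR thallium fluorescence, 10-s 1-Hz baseline, 110-s post-stimulus read | Medium: Assay buffer with matched DMSO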
# KCNQ1 block = human KCNQ1 channel inhibition; P51787; CHO-K1 KCNQ1, FluxOR thallium flux fluorescence; active compounds read high; B-score at 10 µM; hit rate 1.3% among 310,000;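 active = compounds whose thallium flux B-score, printed positive for inhibition, exceeds three library SD while starting fluorescence stays within three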;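 also: channel opened by potassium depolarization with thallium stimulus after 20 min compound exposure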
# KCNK3 block = human KCNK3 channel inhibition, primary screen; O14649; CHO-KCNK3 thallium flux, FluxOR fluorescence; active compounds read low; B-score at 10 µM; hit rate 0.84% among 340,000;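 active = B-score under library mean minus 4 SD, starting fluorescence ratio at most library mean plus 5 SD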;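 also: more negative B-score means stronger inhibition of thallium flux through KCNK3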
# Kir21 block = Kir2.1 (mouse) channel inhibition; B-score at 10 µM; P35561; HEK293-Kir2.1, FluxOR thallium flux fluorescence; active compounds read low; AID 1672; hit rate 0.85% among 310,000;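 active = fluorescence ratio B-score at or below minus 3 SD of library scores, with starting-brightness B-score within 2 SD, cut at about -4.2 in these data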;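 also: channel flux triggered by added potassium and thallium sulfate stimulus; B-score of peak minus minimum fluorescence over baseline after thallium stimulus; more negative B-score means stronger Kir2.1 block with less thallium influx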
# hERG protect = hERG (human) protection from proarrhythmic block; Q12809; CHO-hERG, FluxOR thallium flux, dofetilide IC70 present; activation (rescue from dofetilide block), less the hit threshold, % at 10 µM; hit rate 0.51% among 310,000;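 active = activation above the mean of controls blocked by dofetilide plus 5 SD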;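 also: thallium influx through hERG after potassium depolarization seen as dye fluorescence rise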
# KCNK9 block = inhibitors of human KCNK9 two-pore domain potassium channel. HEK293 KCNK9, FluxOR thallium flux fluorescence; active compounds read low. B-score at 10 µM. hit rate 1.2% among 310,000. AID 488922;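 active = ratio B-score over 3 SD below the library mean, with starting fluorescence within 5 SD of its mean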;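 also: negative B-score means less thallium flux so channel inhibition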
# KCNK9 block conf = confirmation of human KCNK9 potassium channel inhibitors; shares compounds with KCNK9 block; HEK293 KCNK9 cells, FluxOR thallium flux fluorescence; inhibition, % at 10 µM; hit rate 43% among 4,900; AID 492992;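 active = thallium signal inhibited by more than 5 SD of the compound-free buffer control wells, on both duplicate plates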;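 also: 0% = assay buffer control wells without compound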
# Kir21 sel = selectivity of KCNK9 modulators against mouse Kir2.1. shares compounds with KCNK9 block. Kir2.1 cells, FluxOR thallium flux fluorescence. inhibition, % at 10 µM. hit rate 4% among 4,900;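 active = thallium signal drop more than 5 SD beyond the mean of the no-compound control wells, seen in both duplicate plates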;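 also: signal is fluorescence rise after thallium addition divided by baseline fluorescence; plate controls were assay buffer only for no effect and full block by chlorpromazine control for full effect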
# KCNK9 uninduced = second check of KCNK9 modulator effects in non-induced HEK293 cells | shares compounds with KCNK9 block | FluxOR thallium flux | inhibition, % at 10 µM | hit rate 40% among 4,900;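 active = thallium signal drop beyond 5 SD of the untreated control mean, on both duplicate plates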;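 also: plate controls were buffer only IC0 wells for no effect and SID17386958 at its maximal inhibitory level for full effect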
# * hit, by the source's call; i = inactive; nt = not tested or not shown.
SMILES,KCNQ1 act,KCNQ1 block,KCNK3 block,Kir21 block,hERG protect,KCNK9 block,KCNK9 block conf,Kir21 sel,KCNK9 uninduced
CCC(=O)Nc1cc(Cl)ccc1C(=O)O,i,i,i,-0.09,-8.3,i,nt,nt,nt
O=C(NCCc1cccc(Cl)c1)c1ccc(Cl)c([N+](=O)[O-])c1,i,i,i,2.19,-14.6,i,i,i,i
CC(C)OC(=O)c1c(NS(=O)(=O)c2ccccc2)sc2c1CCCC2,31*,i,i,-0.65,17.7*,i,i,i,i
COc1ccc(C(=O)C(OC(=O)c2ccccc2)c2ccccc2)cc1 (stereo not drawn),i,i,i,-0.67,-6.4,-13.6*,53.0%*,i,30.0%*
CC(C)N(C(=O)[C@H]1C[C@H](CC(=O)NCCC2=CCCCC2)C(=O)N2CCc3c([nH]c4cc(-c5ccco5)ccc34)[C@]12C)C(C)C,nt,nt,i,nt,nt,nt,nt,nt,nt
N#Cc1ccc(-c2cccnc2)nc1SCc1ccc(Cl)cc1Cl,i,i,i,0.54,-3.7,-13*,46.0%*,i,37.5%*
COc1ccc(C(=O)OC(C)C(=O)NC(C)CCc2ccccc2)c(OC)c1 (stereo not drawn),i,i,i,-1.37,-10.3,i,nt,nt,nt
CCCc1ccc(S(=O)(=O)N/N=C\c2ccc3c(c2)OCO3)cc1,i,i,i,2.63,-12.3,i,nt,nt,nt
N#Cc1ccccc1Sc1ccccc1C(=O)OCC(=O)NC12CC3CC(CC(C3)C1)C2,i,i,i,-0.5,-6.0,-8.54*,47.5%*,i,30.0%*
COc1ccc(Cn2c(SCC#N)nc3ccc(N4CCOCC4)cc3c2=O)cc1,i,i,i,1.53,-15.6,i,nt,nt,nt
CCN(CC(=O)NC(=O)NC1CCCCC1)Cc1ccccc1,i,i,i,-0.86,-6.8,i,i,i,i
COc1ccc(-c2csc(NC(=O)c3ccco3)n2)cc1,i,i,i,-1.35,-4.4,-8.69*,i,i,i
CC(=O)c1cccc(NC(=O)C(OC(=O)/C=C/c2ccc3c(c2)OCO3)c2ccccc2)c1 (stereo not drawn),i,i,i,0.03,-14.6,-9.31*,24.0%*,i,i
O=C(Nc1ccc(O)c2c(=O)cc(-c3ccccc3Cl)oc12)c1ccccc1Cl,i,i,i,1.09,-3.2,i,nt,nt,nt
Cc1ccc(C(=O)NCCn2ccc3ccccc32)cc1[N+](=O)[O-],i,i,i,0.81,-20.7,i,i,i,i
O=C(N/N=C/c1ccncc1)c1cccs1,i,i,i,-0.09,-8.1,i,nt,nt,nt
COc1ccc(/C=N/NC(=O)c2ccc(O)cc2O)cc1CSc1ccccn1,i,i,i,-1.4,-5.9,i,nt,nt,nt
CC(C)C(=O)Nc1ccc2nn(-c3ccc(F)cc3)nc2c1,i,i,i,0.43,-12.9,i,i,i,i
Cc1cc2ccccn2c1C(=O)c1nc(NCc2ccccc2)ncc1Cl,i,i,i,0.04,-7.0,i,i,i,25.5%*
O=C(N/N=C/c1cc(Br)ccc1OC(=O)c1ccc(Br)cc1)c1ccncc1,i,i,i,-0.39,-11.8,-12*,45.0%*,i,34.5%*
CC(C)n1cnnc1SCC(=O)Nc1cccc(S(=O)(=O)N(C)c2ccccc2)c1,i,i,i,0.06,-12.8,i,nt,nt,nt
COc1ccc(S(=O)(=O)N2CCN(C(=O)c3cc4c(s3)CCC4)CC2)cc1,nt,nt,i,nt,nt,nt,nt,nt,nt
CCN(CC)C(=O)COc1ccc2c3c(c(=O)oc2c1)CCCC3,i,i,i,-1.01,-7.6,i,nt,nt,nt

# Screening results from PubChem BioAssay.
